# Columns and labels:
# HL-60 = experiment: In vitro antitumor activity against HL-60(TB) tumor cell lines; type: functional; details: Homo sapiens
# Tumor Cell line [1] = experiment: In vitro antitumor activity against NCI 's human tumor cell lines; type: functional; details: read-out: Average log GI50 (converted)
# Outline: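 NCI in vitro screen of 60 human tumor cell lines. […] The value is calculated from all cell lines tested.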
# MDA-N = experiment: In vitro antitumor activity against MDA-N tumor cell lines; type: functional; details: Homo sapiens
# NCI-H460 = experiment: In vitro antitumor activity against NCI-H460 tumor cell lines; type: functional; details: Homo sapiens
# OVCAR-3 = experiment: In vitro antitumor activity against OVCAR-3 tumor cell lines; type: functional; details: Homo sapiens
# PC-3 = experiment: In vitro antitumor activity against PC-3 tumor cell lines; type: functional; details: Homo sapiens
# SF-295 = experiment: In vitro antitumor activity against SF-295 tumor cell lines; type: functional; details: Homo sapiens
# SK-MEL-5 = experiment: In vitro antitumor activity against SK-MEL-5 tumor cell lines; type: functional; details: Homo sapiens
# U-251 = experiment: In vitro antitumor activity against U-251 tumor cell lines; type: functional; details: Homo sapiens
# Tubulin = Tubulin (Bos taurus, UniProt Q6B856+Q862L2+Q862F3); experiment: Inhibition of tubulin polymerization; type: functional
# HCT-116 = experiment: In vitro antitumor activity against HCT116 tumor cell lines; type: functional; details: Homo sapiens
# MDA-MB-435 = experiment: In vitro antitumor activity against MDA-MB-435 NCI 's human tumor cell lines; type: functional
# CAKI-1 = experiment: In vitro antitumor activity against CAKI-1 tumor cell lines; type: functional; details: Homo sapiens
# [2] = system: Panel breast (Carcinoma cell lines); experiment: log molar concentration required to cause total growth inhibition of breast tumor cell lines; type: functional; details: Homo sapiens, read-out: Log TGI (converted)
# Outline: (§1)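 TGI from the NCI 60 human tumor cell line in vitro screen: log of the molar drug concentration causing total growth inhibition, reported for the named cell panel.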
# [3] = system: Panel CNS (Carcinoma cell lines); experiment: log molar concentration required to cause total growth inhibition of CNS cancer cell lines; type: functional; details: Homo sapiens, read-out: Log TGI (converted); outline: as §1
# [4] = system: Panel colon (Carcinoma cell lines); experiment: log molar concentration required to cause total growth inhibition of colon tumor cell lines; type: functional; details: Homo sapiens, read-out: Log TGI (converted); outline: as §1
# Leukemic tumor cell line = experiment: log molar concentration required to cause total growth inhibition of leukemic tumor cell lines; type: functional; details: Homo sapiens, read-out: Log TGI (converted); outline: as §1
# Melanoma tumor cell line = experiment: log molar concentration required to cause total growth inhibition of melanomic tumor cell lines; type: functional; details: Homo sapiens, read-out: Log TGI (converted); outline: as §1
# NSCLC = experiment: log molar concentration required to cause total growth inhibition of non-small cell lung tumor cell lines; type: functional; details: Homo sapiens, read-out: Log TGI (converted); outline: as §1
# [5] = system: Panel prostate (Carcinoma cell lines); experiment: log molar concentration required to cause total growth inhibition of prostate tumor cell lines; type: functional; details: Homo sapiens, read-out: Log TGI (converted); outline: as §1
# [6] = system: Panel renal (Carcinoma cell lines); experiment: log molar concentration required to cause total growth inhibition of renal tumor cell lines; type: functional; details: Homo sapiens, read-out: Log TGI (converted); outline: as §1
# Tubulin (Bos taurus) = Tubulin (Bos taurus) (UniProt Q6B856+Q862L2+Q862F3); experiment: Inhibition of radiolabeled colchicine binding to tubulin; type: protein assay; design: concentration or dose not given beside the values; details: concentration not given here
# Outline: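 Measured by DEAE-cellulose filter binding. The 0.1 mL mixture held bovine brain tubulin 1.0 µM, 1.0 M monosodium glutamate (pH 6.6), 1 mM MgCl2, 0.1 mM GTP, 5.0 µM [3H]colchicine, 5% DMSO and inhibitor at 5.0 µM. It was incubated 20 min at 37 °C, filtered through two DEAE-cellulose papers, washed with water and counted by liquid scintillation.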
# Tumor Cell line [7] = experiment: log molar concentration required to cause total growth inhibition of NCI 's human tumor cell lines; type: functional; details: read-out: Log TGI (converted)
# Outline: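 NCI 60 human tumor cell line in vitro screen. TGI is the log molar concentration giving total growth inhibition, calculated from all cell lines tested.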
# [8] = system: Panel ovarian (Carcinoma cell lines); experiment: log molar concentration required to cause total growth inhibition of ovarian tumor cell lines; type: functional; details: Homo sapiens, read-out: Log TGI (converted); outline: as §1
Compound,GI50 (HL-60),GI50 (Tumor Cell line [1]),GI50 (MDA-N),GI50 (NCI-H460),GI50 (OVCAR-3),GI50 (PC-3),GI50 (SF-295),GI50 (SK-MEL-5),GI50 (U-251),IC50 (Tubulin),GI50 (HCT-116),GI50 (MDA-MB-435),GI50 (CAKI-1),inhibition (Tubulin (Bos taurus)),further results
Cc1ccnc2nc(-c3ccc4ccccc4c3)cc(O)c12,204 nM,1200 nM,204 nM,1050 nM,1290 nM,1380 nM,1480 nM,437 nM,646 nM,1800 nM,427 nM,204 nM,2400 nM,–,–
Cc1cc(C)c2c(O)cc(-c3cccc(F)c3)nc2n1,37.1 nM,85.1 nM,12.9 nM,53.7 nM,18.2 nM,61.7 nM,33.1 nM,37.1 nM,64.6 nM,740 nM,< 10 nM,< 10 nM,35.5 nM,29%,TGI [2]: 1000 nM; TGI [3]: 9770 nM; TGI [4]: 1170 nM; TGI (Leukemic tumor cell line): 2450 nM; TGI (Melanoma tumor cell line): 13800 nM; TGI (NSCLC): 2510 nM; TGI [5]: 49000 nM; TGI [6]: 49000 nM; TGI (Tumor Cell line [7]): 5620 nM; TGI [8]: 5500 nM
Cc1ccnc2nc(-c3cccc4ccccc34)cc(O)c12,< 10 nM,35.5 nM,< 10 nM,< 10 nM,< 10 nM,19.9 nM,10.7 nM,< 10 nM,< 10 nM,930 nM,< 10 nM,< 10 nM,12 nM,37%,–
Cc1cccc(-c2cc(O)c3cc(C)cnc3n2)c1,174 nM,646 nM,< 10 nM,389 nM,251 nM,309 nM,417 nM,288 nM,170 nM,1500 nM,407 nM,< 10 nM,437 nM,–,–
Cc1cc(C)c2c(O)cc(-c3ccc4ccccc4c3)nc2n1,3470 nM,13500 nM,3240 nM,13200 nM,20000 nM,5500 nM,14800 nM,2190 nM,15800 nM,> 40000 nM,12600 nM,2950 nM,51300 nM,–,–
Cc1cc(C)c2c(O)cc(-c3cccc(Cl)c3)nc2n1,74.1 nM,347 nM,19.1 nM,224 nM,170 nM,27.5 nM,47.9 nM,117 nM,295 nM,770 nM,170 nM,13.2 nM,204 nM,22%,TGI [2]: 1230 nM; TGI [3]: 5010 nM; TGI [4]: 28800 nM; TGI (Leukemic tumor cell line): 81300 nM; TGI (Melanoma tumor cell line): 72400 nM; TGI (NSCLC): > 100000 nM; TGI [5]: 3090 nM; TGI [6]: 58900 nM; TGI (Tumor Cell line [7]): 26300 nM; TGI [8]: 30200 nM
Cc1cccc(-c2cc(O)c3c(C)ccnc3n2)c1,18.2 nM,57.5 nM,11 nM,36.3 nM,22.4 nM,33.1 nM,30.2 nM,33.9 nM,53.7 nM,1800 nM,46.8 nM,< 10 nM,53.7 nM,–,–
Oc1cc(-c2ccc3ccccc3c2)nc2ncccc12,1820 nM,8130 nM,1660 nM,3800 nM,8320 nM,10500 nM,9120 nM,3470 nM,4370 nM,14000 nM,3800 nM,1780 nM,5620 nM,–,–
Cc1ccc2c(O)cc(-c3ccc4ccccc4c3)nc2n1,1780 nM,4570 nM,1950 nM,3800 nM,3630 nM,2630 nM,3800 nM,3310 nM,4570 nM,5100 nM,3980 nM,1580 nM,5370 nM,–,–
Cc1cc(C)c2c(O)cc(-c3cccc4ccccc34)nc2n1,245 nM,1050 nM,234 nM,631 nM,347 nM,759 nM,589 nM,468 nM,372 nM,780 nM,380 nM,191 nM,9550 nM,15%,–
Cc1cccc(-c2cc(O)c3ccc(C)nc3n2)c1,26.9 nM,97.7 nM,31.6 nM,17.8 nM,490 nM,138 nM,60.3 nM,126 nM,200 nM,1900 nM,120 nM,32.4 nM,427 nM,–,–
Cc1cccc(-c2cc(O)c3c(C)cc(C)nc3n2)c1,12900 nM,38000 nM,20900 nM,44700 nM,30200 nM,31600 nM,64600 nM,34700 nM,53700 nM,2300 nM,17800 nM,20000 nM,56200 nM,–,–
Cc1cnc2nc(-c3cccc4ccccc34)cc(O)c2c1,< 10 nM,19.1 nM,< 10 nM,< 10 nM,< 10 nM,< 10 nM,< 10 nM,< 10 nM,< 10 nM,550 nM,< 10 nM,< 10 nM,< 10 nM,46%,–
Oc1cc(-c2ccc3ccccc3c2)nc2ncc(Cl)cc12,1780 nM,5750 nM,1550 nM,4070 nM,2630 nM,3090 nM,5500 nM,2950 nM,4790 nM,2500 nM,3980 nM,851 nM,7590 nM,–,–
Oc1cc(-c2cccc3ccccc23)nc2ncccc12,< 10 nM,35.5 nM,< 10 nM,38.9 nM,< 10 nM,17.8 nM,< 10 nM,< 10 nM,10.2 nM,1100 nM,< 10 nM,< 10 nM,15.1 nM,–,–
Cc1ccc2c(=O)cc(-c3cccc(F)c3)[nH]c2n1,22.4 nM,42.7 nM,14.4 nM,33.1 nM,19.5 nM,34.7 nM,28.8 nM,22.4 nM,38 nM,530 nM,28.2 nM,12.3 nM,45.7 nM,41%,TGI [2]: 575 nM; TGI [3]: 2240 nM; TGI [4]: 550 nM; TGI (Leukemic tumor cell line): 2750 nM; TGI (Melanoma tumor cell line): 24000 nM; TGI (NSCLC): 5750 nM; TGI [5]: 1580 nM; TGI [6]: 64600 nM; TGI (Tumor Cell line [7]): 4680 nM; TGI [8]: 10200 nM
Cc1ccc2c(O)cc(-c3cccc(Cl)c3)nc2n1,28.8 nM,170 nM,> 100000 nM,41.7 nM,< 10 nM,> 100000 nM,22.9 nM,31.6 nM,64.6 nM,890 nM,25.7 nM,< 10 nM,41.7 nM,38%,TGI [2]: 3800 nM; TGI [3]: 1950 nM; TGI [4]: 3090 nM; TGI (Leukemic tumor cell line): > 100000 nM; TGI (Melanoma tumor cell line): 69200 nM; TGI (NSCLC): 24500 nM; TGI [5]: > 100000 nM; TGI [6]: > 100000 nM; TGI (Tumor Cell line [7]): 21400 nM; TGI [8]: 10500 nM
Cc1cnc2nc(-c3ccc4ccccc4c3)cc(O)c2c1,141 nM,741 nM,132 nM,398 nM,355 nM,407 nM,550 nM,363 nM,468 nM,2100 nM,468 nM,105 nM,617 nM,–,–
Cc1ccc2c(O)cc(-c3cccc4ccccc34)nc2n1,< 10 nM,66.1 nM,< 10 nM,17.4 nM,< 10 nM,30.2 nM,24 nM,13.8 nM,15.5 nM,660 nM,< 10 nM,< 10 nM,6030 nM,40%,–
